KCNK3 block – human KCNK3 channel inhibition, primary screen; AID 602410; hit rate 0.84% among 340,000; CHO-KCNK3 thallium flux, FluxOR fluorescence; stronger effect = lower value; B-score at 10 µM; O14649;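 active means B-score under library mean minus 4 SD, starting fluorescence ratio at most library mean plus 5 SD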;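 further: more negative B-score means stronger inhibition of thallium flux through KCNK3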
KCNK9 block – blocks the human KCNK9 two-pore domain potassium channel. hit rate 1.2% among 310,000. Q9NPC2. B-score at 10 µM. HEK293 KCNK9, FluxOR thallium flux fluorescence; stronger effect = lower value;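 active means ratio B-score over 3 SD below the library mean, with starting fluorescence within 5 SD of its mean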;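 further: negative B-score means less thallium flux so channel inhibition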
KCNQ1 inh – blocks the human KCNQ1 potassium channel. P51787. hit rate 1.3% among 310,000. CHO-K1 KCNQ1, FluxOR thallium flux fluorescence; stronger effect = higher value. B-score at 10 µM. AID 2642;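 active means compounds whose thallium flux B-score, printed positive for inhibition, exceeds three library SD while starting fluorescence stays within three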;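 further: channel opened by potassium depolarization with thallium stimulus after 20 min compound exposure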
KCNQ1 act – potentiators or activators of human KCNQ1 potassium channel; B-score at 10 µM; hit rate 0.35% among 310,000; CHO-K1 KCNQ1, thallium flux FluxOR fluorescence; stronger effect = higher value; P51787;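 active means fluorescence ratio B-score, a plate-corrected score, at least three library SD, with initial intensity B-score within 5 SD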
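Material: CHO-K1 cells stably expressing KCNQ1. Medium: assay buffer for compound exposure, DMSO matched across wells. Reagent: K+/Tl+ depolarizing stimulus. Compound dosing: single-concentration screen. Times: 37 °C overnight plating, 90-min dark dye load, 20-min compound pretreatment. Technique: FluxOR Tl+ flux fluorescence.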
Kir21 block – Kir2.1 (mouse) channel inhibition; HEK293-Kir2.1, FluxOR thallium flux fluorescence; stronger effect = lower value; AID 1672; P35561; hit rate 0.85% among 310,000; B-score at 10 µM;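 active means fluorescence ratio B-score at or below minus 3 SD of library scores, with starting-brightness B-score within 2 SD, cut at about -4.2 in these data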;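 further: channel flux triggered by added potassium and thallium sulfate stimulus; B-score of peak minus minimum fluorescence over baseline after thallium stimulus; more negative B-score means stronger Kir2.1 block with less thallium influx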
hERG protect – compounds protecting human hERG from proarrhythmic drug block; Q12809; CHO-hERG, FluxOR thallium flux, dofetilide IC70 present; activation (rescue from dofetilide block), less the hit threshold, % at 10 µM; hit rate 0.51% among 310,000;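 active means activation above the mean of controls blocked by dofetilide plus 5 SD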;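 further: thallium influx through hERG after potassium depolarization seen as dye fluorescence rise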
Target sequence (Q12809 whole entry, looked up): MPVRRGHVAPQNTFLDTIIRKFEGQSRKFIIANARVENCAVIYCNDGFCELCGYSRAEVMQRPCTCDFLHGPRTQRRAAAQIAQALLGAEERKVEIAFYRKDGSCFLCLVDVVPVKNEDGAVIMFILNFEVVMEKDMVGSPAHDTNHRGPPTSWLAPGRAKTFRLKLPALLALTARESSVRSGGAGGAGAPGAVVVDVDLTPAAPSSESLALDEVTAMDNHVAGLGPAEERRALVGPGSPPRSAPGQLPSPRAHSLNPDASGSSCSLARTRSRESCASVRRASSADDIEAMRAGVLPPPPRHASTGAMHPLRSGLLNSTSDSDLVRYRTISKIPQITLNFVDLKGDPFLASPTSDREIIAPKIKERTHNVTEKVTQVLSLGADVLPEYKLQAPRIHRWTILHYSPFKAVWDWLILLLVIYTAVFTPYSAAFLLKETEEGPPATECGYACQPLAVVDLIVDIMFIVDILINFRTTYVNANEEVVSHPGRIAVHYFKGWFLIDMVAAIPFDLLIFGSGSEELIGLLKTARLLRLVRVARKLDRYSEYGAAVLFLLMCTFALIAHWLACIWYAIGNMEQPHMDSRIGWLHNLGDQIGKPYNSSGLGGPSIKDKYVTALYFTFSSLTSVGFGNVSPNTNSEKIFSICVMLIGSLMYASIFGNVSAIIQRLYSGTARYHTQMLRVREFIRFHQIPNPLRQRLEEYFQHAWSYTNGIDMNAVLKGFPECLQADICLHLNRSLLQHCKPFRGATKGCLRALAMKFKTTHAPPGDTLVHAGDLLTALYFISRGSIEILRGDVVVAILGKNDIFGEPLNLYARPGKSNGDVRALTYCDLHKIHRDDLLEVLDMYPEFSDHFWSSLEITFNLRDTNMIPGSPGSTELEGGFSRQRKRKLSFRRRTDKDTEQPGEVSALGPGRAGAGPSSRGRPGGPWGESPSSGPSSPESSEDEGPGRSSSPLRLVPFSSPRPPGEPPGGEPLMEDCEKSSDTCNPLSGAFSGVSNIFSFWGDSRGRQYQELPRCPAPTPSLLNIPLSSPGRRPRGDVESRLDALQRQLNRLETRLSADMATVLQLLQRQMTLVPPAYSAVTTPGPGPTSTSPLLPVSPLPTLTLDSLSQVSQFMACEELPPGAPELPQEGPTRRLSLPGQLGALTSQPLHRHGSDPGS
KCNK9 block conf – confirmation of human KCNK9 potassium channel inhibitors. shares compounds with KCNK9 block. HEK293 KCNK9 cells, FluxOR thallium flux fluorescence. inhibition, % at 10 µM. hit rate 43% among 4,900. AID 492992;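 active means thallium signal inhibited by more than 5 SD of the compound-free buffer control wells, on both duplicate plates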
Kir21 sel – mouse Kir2.1 off-target activity of KCNK9 modulators; shares compounds with KCNK9 block; Kir2.1 cells, FluxOR thallium flux fluorescence; inhibition, % at 10 µM; hit rate 4% among 4,900; AID 492993;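 active means thallium signal drop more than 5 SD beyond the mean of the no-compound control wells, seen in both duplicate plates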;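 further: signal is fluorescence rise after thallium addition divided by baseline fluorescence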
KCNK9 uninduced – non-induced cell nonspecific activity of KCNK9 modulators | shares compounds with KCNK9 block | non-induced KCNK9-HEK293, FluxOR thallium flux | inhibition, % at 10 µM | hit rate 40% among 4,900;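 active means thallium signal drop beyond 5 SD of the untreated control mean, on both duplicate plates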
KCNK3 confirm – human KCNK3 channel inhibition, confirmation assay; shares compounds with KCNK3 block; CHO-KCNK3 thallium flux, FluxOR fluorescence; 0% buffer, 100% carvedilol maximal block; ratio percent of control, % at 10 µM; hit rate 99% among 2,400; AID 651638;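 active means ratio percent of control, averaged over triplicates, above buffer control mean plus 5 SD, cut at about 64% in these data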;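 further: ratio is the fluorescence rise from min to max over baseline after thallium stimulus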
KCNK3 uninduced – activity in cells without induced KCNK3 expression; hit rate 40% among 2,400; non-induced KCNK3 parental cells, FluxOR thallium flux; stronger effect = lower value; thallium flux ratio (lower = more inhibition) at 10 µM; shares compounds with KCNK3 block;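 active means thallium flux ratio, averaged over three wells, more than 5 SD below the buffer control mean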;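 further: host cells are CHO cells without KCNK3 induction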
Of the large screens only hits and unclear results are named; the others gave an inactive call (follow-up assays come after a bar, where shown). This is a sample that favours compounds with a hit; in the whole collection about 3.8% have one here.

COC(=O)Nc1ccc(S(=O)(=O)NNC(=O)c2c(O)c3ccccc3n(C)c2=O)cc1	none
CC(=O)c1cccc(NC(=O)Cn2cnc(S(=O)(=O)N3CCC(C)CC3)c2)c1	none
COc1ccccc1C(c1nnnn1C(C)(C)C)N1CCN(Cc2ccncc2)CC1 (stereo not given)	KCNK3 block -9.22, KCNK9 block -18.9 | KCNK9 block conf 76.5% | Kir21 sel inactive | KCNK9 uninduced 33.5% | KCNK3 confirm 115.7 | KCNK3 uninduced inactive
CC(C)CCNC(=O)c1c(CSc2ccc(Cl)cc2)noc1C(=O)NCc1ccccc1	none | KCNK9 block conf inactive | Kir21 sel inactive | KCNK9 uninduced inactive
COc1ccc(N2CCN(C3CCCN(C(=O)CN4CCOC4=O)C3)CC2)cc1 (stereo not given)	none
Cc1ccc(CNC(=O)Cn2c(=O)n(-c3ccccc3)c(=O)c3sccc32)cc1	none
Fc1ccc(C(c2nnnn2C2CCCC2)N2CCc3ccccc32)cc1 (stereo not given)	KCNK3 block -9.31, KCNK9 block -9.51 | KCNK9 block conf 37.5% | Kir21 sel inactive | KCNK9 uninduced 46.5% | KCNK3 confirm 107.3 | KCNK3 uninduced inactive
COCCn1c(COc2ccc(C)cc2)nc2ccccc21	none
CCN(CC(=O)Nc1c(F)cccc1F)C(=O)CNC(=O)C1CCCCC1	none
CC/C(=N/N=C(/CC)c1ccc(O)cc1)c1ccc(O)cc1	KCNK3 block -9.62, KCNK9 block -15.2 | KCNK9 block conf 55.5% | Kir21 sel inactive | KCNK9 uninduced 30.5% | KCNK3 confirm 92.0 | KCNK3 uninduced inactive
O=C(Nc1ccccc1)Nc1cccc(C(F)(F)F)c1	none
CCc1ccc(NC(=O)c2sccc2-n2cccc2)cc1	KCNK3 block -12, KCNK9 block -8.6 | KCNK9 block conf 59% | Kir21 sel inactive | KCNK9 uninduced 40% | KCNK3 confirm 100 | KCNK3 uninduced 0.15
CCCCCCCCCCOC(=O)Cn1c(COc2ccccc2)[n+](C)c2ccccc21	KCNK9 block -14.7, KCNQ1 inh 8, Kir21 block -13.5 | KCNK9 block conf 72.0% | Kir21 sel 75.0% | KCNK9 uninduced 33.5%
COCCn1c(SCc2ccc(OC)c(F)c2)nc2ccccc2c1=O	KCNK3 block -12, KCNK9 block -16 | KCNK9 block conf 79% | Kir21 sel inactive | KCNK9 uninduced 64% | KCNK3 confirm 106 | KCNK3 uninduced inactive
O=C(Oc1ccc(C(=S)N2CCOCC2)cc1Br)c1cc(Cl)ccc1Cl	KCNK3 block -9.4, KCNK9 block -14 | KCNK9 block conf 48% | Kir21 sel inactive | KCNK9 uninduced 35% | KCNK3 confirm 99 | KCNK3 uninduced inactive
O=C(COc1ccccc1Cl)N(Cc1cccs1)C1CCS(=O)(=O)C1 (stereo not given)	none
COc1cccc(-c2ccc(SCC(=O)c3ccccc3)nn2)c1	none | KCNK9 block conf inactive | Kir21 sel inactive | KCNK9 uninduced inactive
O=[N+]([O-])c1ccc(NCc2ccc(Cl)cc2)nc1	none
Clc1ccc(Cn2nc(-c3ccccc3)nc2-c2ccccc2)cc1	KCNK9 block -11.7 | KCNK9 block conf 57.5% | Kir21 sel inactive | KCNK9 uninduced 54.0%
COc1ccc(NC(=O)CN2CCN(c3ccccc3)CC2)cc1	none
O/N=C(\c1ccccc1)C(O)c1ccccc1 (stereo not given)	none
Fc1ccc(C(c2nnnn2CCc2ccccc2)N2CCCc3ccccc32)cc1 (stereo not given)	KCNK3 block -9.11, KCNK9 block -8.29 | KCNK9 block conf 34.5% | Kir21 sel inactive | KCNK9 uninduced 36.0% | KCNK3 confirm 92.7 | KCNK3 uninduced 0.143
COC(=O)c1sc(NC(=O)CSc2n[nH]c(N)n2)c(C(=O)OC)c1C	none
O=C(O)c1ccc(-c2nc(-c3ccc(Cl)cc3)cs2)cc1	none
CCN(CC)C(=O)Oc1ccc2oc(=O)cc(-c3cc4cccc(OC)c4o3)c2c1	KCNK3 block -10, KCNK9 block -18 | KCNK9 block conf 80% | Kir21 sel inactive | KCNK9 uninduced 34% | KCNK3 confirm 104 | KCNK3 uninduced inactive
O=C(NCc1ccccc1)c1onc(CSc2ccc(F)cc2)c1C(=O)NCc1ccccc1	none | KCNK9 block conf inactive | Kir21 sel inactive | KCNK9 uninduced inactive
CC1CCCCN1CCCNC(=O)CN1C(=O)c2cccnc2Oc2ccc(Cl)cc21 (stereo not given)	none
O=C(CCC1CCCNC1)c1ccccc1 (stereo not given)	none (no result: KCNK3 block)
Cc1ccc(C(=O)Nc2ccc(N3CCOCC3)nc2)cc1	none
S=C(N/N=C/c1ccc(Br)cc1)N1CCCCC1	none
COc1cc2c(cc1OC)CN(C(=S)NC(=O)c1ccccc1)CC2	none
COc1cc(NC(=O)c2ccc3c(c2)OCCO3)ccc1NC(=O)c1cccs1	none
S=c1[nH]c(-c2ccccc2)cn1/N=C/c1ccccc1Br	none
C=CCOCCN(CC)CC	none
O=C1c2ccccc2[C@@H]2C[C@@H](O)[C@H](Nc3cccc(Cl)n3)CCN12	none (no result: KCNK9 block, KCNQ1 inh, KCNQ1 act, Kir21 block, hERG protect)
CC(C)(C)c1cc(NC(=O)COC(=O)c2nccnc2N)n(-c2ccccc2)n1	KCNK3 block -9.08, KCNK9 block -8.62 | KCNK9 block conf 51.5% | Kir21 sel inactive | KCNK9 uninduced 31.5% | KCNK3 confirm 94.3 | KCNK3 uninduced inactive
Nc1cc(=O)[nH]c(SCC(=O)Nc2cc(S(=O)(=O)N3CCCCC3)ccc2Cl)n1	none (no result: KCNK9 block, KCNQ1 inh, KCNQ1 act, Kir21 block, hERG protect)
COc1ccc(C(=O)C2CCCN(C(=O)c3cccc(Cn4cccn4)c3)C2)cc1F (stereo not given)	none | KCNK9 block conf inactive | Kir21 sel inactive | KCNK9 uninduced inactive
COC(=O)c1cc2c(ccn2-c2ccc(F)cc2)n1Cc1ccc(OC)cc1	none
COc1cccc(-n2cc(CN(C)Cc3nc(Cc4ccccc4)no3)cn2)c1	none | KCNK9 block conf inactive | Kir21 sel inactive | KCNK9 uninduced inactive
Clc1ccc(CSc2nnc(-c3sccc3-n3cccc3)o2)cc1	KCNK3 block -9.22, KCNK9 block -13.9, KCNQ1 inh 6 | KCNK9 block conf 49.5% | Kir21 sel inactive | KCNK9 uninduced inactive | KCNK3 confirm 100.7 | KCNK3 uninduced inactive
c1ccc(COCCN2CCN(CCOCc3ccccc3)CC2)cc1	none
CCOC(=O)c1c(NC(=O)CSc2c[nH]c3ccccc23)sc2c1CCC2	none | KCNK9 block conf inactive | Kir21 sel inactive | KCNK9 uninduced inactive
O=C(O)CNC(=O)c1ccc(NS(=O)(=O)c2ccc3ccccc3c2)cc1	none
